Compound activity as filed in PubChem.
Shown are actives, neighbours in structure and some others; about 1.3% of the full set was active somewhere.
DAGLB inhibitor – blocks human DAGLB lipase activity | Q8NCG7 | inhibition, % at 5.17 µM | HEK293T DAGLB membrane lysate, EnzChek fluorogenic substrate | hit rate 0.059% among 340,000; in the data active = inhibition above about 34%;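 also: 0% = enzyme with vehicle and 100% = wells lacking enzyme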
TMEM16A act – activates or potentiates the mouse TMEM16A chloride channel; Q8BHY3; HEK293 TMEM16A/YFP-H148Q/I152L, iodide quench fluorescence; hits give low values; B-score at 10 µM; hit rate 0.3% among 340,000; AID 623877;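 active = fluorescence-ratio B-score plate-corrected deviation score at least 3 library SD below zero, with starting fluorescence score within 5 deviations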;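 also: channel opened by trigger with iodide after compound preincubation; score built on the fluorescence ratio of max minus min over baseline; more negative score means more quench and so TMEM16A activation or potentiation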
MT1-MMP act inh – blocks activation of human MT1-MMP. HT1080 RFP-PRO-GFP cells, GFP/RFP ratio fluorescence, overnight; percent of plate control window, DMSO zero. GFP/RFP ratio change, % at 20 µM. hit rate 0.061% among 360,000. P50281;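 active = GFP/RFP ratio change of at least 30% with cell ATP level not reduced by more than half and red fluorescence within 50% of control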
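Assay system – RFP-PRO-GFP reporter HT1080 cells · Compound dosing – single dose of 20 µM compound, 1% DMSO final · Incubation – overnight compound exposure at 37 °C · Measure – GFP/RFP fluorescence ratio · Benchmarks – DMSO wells and RFP-L50D-GFP cells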
TMEM16A inh – blocks the mouse calcium-activated chloride channel TMEM16A. HEK293 TMEM16A/YFP iodide influx fluorescence, ionomycin. normalized B-score (activity score, 25-100; higher = stronger inhibition) at 10 µM. hit rate 1.2% among 310,000. Q8BHY3. AID 588511;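 active = ratio plate-corrected score three or more library SD toward inhibition, starting fluorescence score within five deviations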;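 also: score derived from kinetic fluorescence span divided by baseline fluorescence per well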
TMEM16A reconf – reconfirmed blocker of mouse TMEM16A calcium-activated chloride channel; shares compounds with TMEM16A inh; HEK293 TMEM16A/YFP-H148Q, iodide quench fluorescence; ionomycin added to raise cell calcium; inhibition, % at 10 µM; hit rate 39% among 2,300; AID 652189;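 active = mean duplicate percent inhibition, scaled so buffer wells are 0 and the reference blocker 100, over three buffer SD above buffer mean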
HEK293 Ca mobil – alters calcium mobilization in TMEM16A HEK293 cells, counter-screen; AID 652231; hit rate 2% among 2,300; calcium response (% of ionomycin), % at 10 µM; shares compounds with TMEM16A inh; TMEM16A/YFP HEK293, Fluo4 calcium mobilization;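 active = duplicate-averaged calcium signal over 20% of the ionomycin maximum, relative to buffer baseline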;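 also: each well's signal is peak minus trough fluorescence divided by its pre-addition baseline; 0% = buffer wells and 100% = ionomycin wells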
YFP-HEK293 quench – parental YFP-HEK293 iodide quench counter-screen activity | shares compounds with TMEM16A inh | ionomycin | YFP ratio F(max-min)/F0 at 10 µM | 2,300 tested, under 10 active | AID 652233;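 active = yellow fluorescent protein signal ratio exceeding the buffer control mean by over 5 SD of those controls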;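 also: ratio is mean of duplicate wells from kinetic YFP trace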
ClC-1 inh – rat ClC-1 inhibition, TMEM16A specificity screen. shares compounds with TMEM16A inh. 2,300 tested, under 10 active. CHO ClC-1-YFP, iodide influx fluorescence quench; iodide control reads 0, buffer control 100. ratio percent, % at 10 µM. AID 652236;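 active = duplicate-mean ratio percent above the mean of iodide-only control wells, which defines zero, plus 5 of their SD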;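 also: higher percent means stronger block of ClC-1 iodide influx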
Target sequence (P35524 whole entry, looked up): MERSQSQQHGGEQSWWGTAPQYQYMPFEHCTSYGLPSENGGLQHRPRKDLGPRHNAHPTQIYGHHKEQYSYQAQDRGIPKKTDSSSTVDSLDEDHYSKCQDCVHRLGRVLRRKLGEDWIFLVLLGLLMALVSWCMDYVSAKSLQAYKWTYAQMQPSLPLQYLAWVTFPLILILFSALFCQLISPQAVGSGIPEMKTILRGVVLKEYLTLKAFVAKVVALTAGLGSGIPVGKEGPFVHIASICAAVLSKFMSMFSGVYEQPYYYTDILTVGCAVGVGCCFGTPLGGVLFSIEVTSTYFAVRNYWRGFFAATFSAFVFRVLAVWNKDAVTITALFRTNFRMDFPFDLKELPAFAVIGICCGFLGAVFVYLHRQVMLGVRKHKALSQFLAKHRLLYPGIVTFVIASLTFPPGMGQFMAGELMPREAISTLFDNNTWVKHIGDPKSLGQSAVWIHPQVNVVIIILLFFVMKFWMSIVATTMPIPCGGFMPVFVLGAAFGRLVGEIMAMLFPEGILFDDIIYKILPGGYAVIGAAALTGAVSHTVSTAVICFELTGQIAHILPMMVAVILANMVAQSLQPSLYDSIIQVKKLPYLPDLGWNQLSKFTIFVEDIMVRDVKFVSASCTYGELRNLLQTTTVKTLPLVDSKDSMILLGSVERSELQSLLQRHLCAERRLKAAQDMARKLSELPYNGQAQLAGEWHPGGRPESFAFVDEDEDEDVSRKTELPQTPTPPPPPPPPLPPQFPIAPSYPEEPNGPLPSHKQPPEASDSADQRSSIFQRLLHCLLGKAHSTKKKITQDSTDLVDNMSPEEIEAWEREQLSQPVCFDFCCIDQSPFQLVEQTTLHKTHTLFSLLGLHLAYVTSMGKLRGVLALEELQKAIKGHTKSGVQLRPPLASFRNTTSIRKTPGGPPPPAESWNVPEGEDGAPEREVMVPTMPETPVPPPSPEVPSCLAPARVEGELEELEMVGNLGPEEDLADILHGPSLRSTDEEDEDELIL
An asterisk follows results filed as active; i = inactive; . = no result given.

SMILES	DAGLB inhibitor	TMEM16A act	MT1-MMP act inh	TMEM16A inh	TMEM16A reconf	HEK293 Ca mobil	YFP-HEK293 quench	ClC-1 inh
FC(F)(F)c1nc(N2CCCC2)ncc1-c1nnnn1-c1ccc(Cl)cc1	-9.4	i	-7.3	25*	i	i	-1.1	-20.0
CN(C(=O)OC(C)(C)C)c1ccc(-c2nc3ccccc3s2)cc1	-14.4	i	5.9	25*	24.5%*	i	-1.36	-8.5
COc1cccc(C(=O)NCCS(=O)(=O)N2CCN(c3ccccc3)CC2)c1OC	-3.5	.	-6.2	.	.	.	.	.
N#C/C(=N\Nc1cccc(Cl)c1)C(=O)c1ccccc1	11.3	i	5.7	100*	26.5%*	i	-1.03	-8.5
CCOC(=O)C1(Cc2cccc(OC)c2)CCN(C/C=C/c2ccc(OC)cc2)CC1	-3.3	i	-3.8	25*	i	i	-1.21	-18.5
CCSc1nc(C)cc(C)c1S(=O)(=O)c1ccccc1C	-9.3	i	-1.7	100*	i	i	-1.14	-6.5
CCOc1ccc(C(=O)n2cc(C(=O)OC)c3ccccc32)cc1	-8.5	i	-0.9	i	.	.	.	.
CN1C(=O)C(c2cn(C)c3ccccc23)(c2cn(C)c3ccccc23)c2cc(Br)ccc21	.	.	1.0	.	.	.	.	.
COc1ccc(NS(=O)(=O)c2ccc(C)c(C(=O)NCCCn3ccnc3)c2)cc1	0.0	.	0.6	.	.	.	.	.
Cc1cc(C)cc(NC(=O)C2(c3ccccc3)CC2(Cl)Cl)c1 (stereo not given)	-8.3	i	-29.4	25*	i	i	-1.3	-6.0
CSCC[C@H](NC(=O)OC(C)(C)C)c1nnc(SCc2ccc(F)cc2)o1	-5.6	i	-4.3	100*	i	i	-0.939	-3.0
CC1CCc2c(sc(NC(=O)c3ccc(N4C(=O)CCC4=O)cc3)c2C(N)=O)C1 (stereo not given)	2.4	i	2.7	.	.	.	.	.
Cc1ccc(S(=O)(=O)Nc2ccc3nc(C)sc3c2)cc1	-1.2	i	-9.8	25*	i	i	-1.17	-7.5
C[C@H](c1ccccc1)N1C[C@H](COCc2ccccc2)Oc2cc(N3CCC[C@H]3C(N)=O)ccc2S1(=O)=O	.	.	2.0	.	.	.	.	.
CCc1nc2c(OCc3cccc(Cl)c3)cccn2c1N(C)C(C)=O	.	.	-8.2	.	.	.	.	.
c1ccc(CCNc2ccc3ncc(-c4cccc5ccccc45)n3n2)nc1	.	.	-7.7	.	.	.	.	.
Fc1ccc(NC(=S)Nc2cccnc2)cc1Cl	-0.9	i	0.5	25*	i	i	-0.812	-10.5
COc1ccc(CCNc2nc(-c3sc(C)nc3C)cs2)cc1OC	-1.3	i	1.4	100*	34.0%*	i	-0.926	-16.0
C[C@H](CO)N1C[C@H](C)[C@@H](CN(C)S(=O)(=O)c2ccccc2)Oc2c(NS(=O)(=O)c3ccccc3)cccc2C1=O	1.0	i	-1.2	.	.	.	.	.
Cc1noc(C)c1CSc1nc2ccccc2nc1NS(=O)(=O)c1ccc(Cl)cc1	12.6	i	-9.4	100*	29.0%*	i	-0.724	-8.0
O=S(=O)(NC1CCCCC1N1CCOCC1)c1ccc(Cl)cc1 (stereo not given)	-2.5	i	5.6	i	.	.	.	.
Cc1cc(C)cc(NC(=O)Nc2ccc3c(c2)N(C)C(=O)CS3)c1	-2.1	i	-0.3	i	.	.	.	.
Cc1ccc(S(=O)(=O)N2CC3(O)CN(C(=O)OC(C)C)N(C(=O)OC(C)C)CC3(OC(=O)NCc3ccco3)C2)cc1 (stereo not given)	2.0	.	0.9	.	.	.	.	.
Cn1c(=O)c2[nH]c(C(O)c3ccc(Cl)cc3)nc2n(C)c1=O (stereo not given)	-3.5	i	3.7	.	.	.	.	.
Cc1c(O)nc(SC2CC(=O)N(c3ccccc3)C2=O)[nH]c1=O (stereo not given)	-0.3	i	6.9	i	.	.	.	.
SMILES	DAGLB inhibitor	TMEM16A act	MT1-MMP act inh	TMEM16A inh	TMEM16A reconf	HEK293 Ca mobil	YFP-HEK293 quench	ClC-1 inh
COc1ccccc1C1CCN(c2ccc(CO)cc2[N+](=O)[O-])CC1	3.7	i	3.0	25*	i	i	-1.08	-16.5
CCN(CC)S(=O)(=O)c1ccc(NC(=O)Nc2cccc(C(F)(F)F)c2)cc1	-1.1	i	-10.0	100*	43.5%*	i	-1.25	-9.5
COc1cccc(NC(=O)CN(C)C(=O)c2ccc(NC(=O)CC3SC(N4CCCC4)=NC3=O)cc2)c1 (stereo not given)	-2.7	i	1.3	.	.	.	.	.
CCCCCCNc1cc2n(c(=O)n1)CCc1cc(OC)c(OC)cc1-2	-3.7	i	3.0	i	i	i	-1.03	-12.5
COc1cccc(C(=O)NC(C)c2ccc(-c3ccccc3)cc2)c1OC (stereo not given)	-10.7	i	-0.6	25*	24.5%*	i	-1.09	-10.0
Cc1c(N=C/C=C/c2ccccc2)c(=O)n(-c2ccccc2)n1C	1.8	i	-4.1	25*	i	i	-0.968	-8.0
CC1(C)C(CO)=CC(=O)C2=C1SCC(=O)N2	1.2	i	-4.9	100*	i	i	-1.08	1.5
CCOCc1nc2nc(Cl)c(Cl)nc2[nH]1	-5.1	.	-19.7	.	.	.	.	.
CCc1nc(SCC(=O)c2cccs2)c2oc3ccccc3c2n1	-14.9	i	-4.6	100*	i	i	-1.05	-12.5
COC(=O)[C@@]12CCCN1[C@H](c1ccc(-c3cccc(Cl)c3)cc1)[C@H]1C(=O)N(C)C(=O)[C@H]12	2.9	i	4.0	i	.	.	.	.
CCOC(=O)Cc1csc(NC(=O)c2csc(C)c2)n1	-6.0	i	-10.7	100*	42.0%*	i	-1.31	-7.0
CN(C)c1ncc(S(=O)(=O)c2ccccc2)c(-c2ccccc2Cl)n1	-6.0	i	-2.7	100*	i	i	-1.01	-10.0
CCCc1nnc(NC(=O)C(CC)OC(=O)c2cc(C)nc3ccccc23)s1 (stereo not given)	-1.4	i	-2.3	100*	i	i	-1.06	-15.5
C=CCn1c(NS(=O)(=O)c2ccccc2)c(S(=O)(=O)c2ccc(C)cc2)c2nc3ccccc3nc21	-0.6	i	0.8	i	.	.	.	.
COc1ccccc1NC(=O)c1cc2cc(Br)ccc2cc1O	12.7	i	-9.9	100*	76.0%*	i	-0.892	-15.0
CCOc1cc(-c2ccc(N)c(OCC)c2)ccc1N	2.6	i	-20.2	i	i	i	-0.707	4.0
Cc1c(C(=O)Nc2ccc(Oc3ccccc3)cc2)sc2nc3n(c(=O)c12)CCC3	2.0	i	-5.9	100*	i	i	-1.16	-18.5
O=C(NCC1CCCO1)c1cc([N+](=O)[O-])ccc1N1CCC(Cc2ccccc2)CC1 (stereo not given)	-8.9	i	1.1	.	.	.	.	.
COc1ccc(OC)c(CC(=O)Nc2ccc3c(c2)c(=O)n(C)n3Cc2cccc(C(F)(F)F)c2)c1	.	.	3.0	.	.	.	.	.
COc1ccccc1-c1csc(C(NC(C)=O)c2ccc(F)c(F)c2)n1 (stereo not given)	.	.	-2.0	.	.	.	.	.
